Key:
Type in all cases: functional
[1] = test system: NCI-H522; assay: Antiproliferative activity against human NCI-H522 cells after 48 hrs by SRB assay; conditions: NCI-H522, 48 h
Procedure, shortened: (§1)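 NCI 60-cell-line human tumour panel, secondary five-dose screen. Compounds tested at 100, 10, 1.0, 0.1 and 0.01 µM with 48 h continuous exposure. Cell growth was estimated by sulforhodamine B protein staining. GI50 is the concentration giving a 50% reduction in net protein increase relative to untreated control cells over the incubation. TGI and LC50 were also derived.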

[2] = test system: NCI/ADR-RES; assay: Antiproliferative activity against human NCI/ADR-RES cells after 48 hrs by SRB assay
Procedure, shortened: (§2)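 NCI 60-cell human tumour line panel. Continuous 48 h drug exposure at five concentrations (100, 10, 1.0, 0.1, 0.01 µM). Cell growth estimated by sulforhodamine B protein staining. GI50 = concentration giving 50% reduction in net protein increase versus control cells over the incubation. LC50 = molar concentration killing 50% of cells.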

[3] = test system: KM12; assay: Antiproliferative activity against human KM12 cells after 48 hrs by SRB assay; conditions: KM12, 48 h, read-out: LC50 (the source's name); procedure, shortened: as §1
[4] = test system: CAKI-1; assay: Antiproliferative activity against human Caki1 cells after 48 hrs by SRB assay; conditions: CAKI-1, 48 h; procedure, shortened: as §2
[5] = test system: OVCAR-5; assay: Antiproliferative activity against human OVCAR5 cells after 48 hrs by SRB assay; conditions: OVCAR-5, 48 h; for CC50: read-out: LC50 (the source's name); procedure, shortened: as §1
[6] = test system: SN12C; assay: Antiproliferative activity against human SN12C cells after 48 hrs by SRB assay; conditions: read-out: LC50 (the source's name); procedure, shortened: as §1
[7] = test system: UACC-62; assay: Antiproliferative activity against human UACC62 cells after 48 hrs by SRB assay; conditions: UACC-62, 48 h; for CC50: read-out: LC50 (the source's name); procedure, shortened: as §1
[8] = test system: HOP-92; assay: Antiproliferative activity against human HOP92 cells after 48 hrs by SRB assay; conditions: HOP-92, 48 h; procedure, shortened: as §1
[9] = test system: COLO 205; assay: Antiproliferative activity against human COLO205 cells after 48 hrs by SRB assay; conditions: COLO 205, 48 h; procedure, shortened: as §2
[10] = test system: NCI-H23; assay: Antiproliferative activity against human NCI-H23 cells after 48 hrs by SRB assay; conditions: NCI-H23, 48 h; procedure, shortened: as §2
[11] = test system: ACHN; assay: Antiproliferative activity against human ACHN cells after 48 hrs by SRB assay; procedure, shortened: as §2
[12] = test system: BT-549; assay: Antiproliferative activity against human BT549 cells after 48 hrs by SRB assay; conditions: BT-549, 48 h; for CC50: read-out: LC50 (the source's name); procedure, shortened: as §1
[13] = test system: SF-268; assay: Antiproliferative activity against human SF268 cells after 48 hrs by SRB assay; conditions: SF-268, 48 h; procedure, shortened: as §1
[14] = test system: HCC 2998; assay: Antiproliferative activity against human HCC2998 cells after 48 hrs by SRB assay; conditions: HCC 2998, 48 h; for CC50: read-out: LC50 (the source's name); procedure, shortened: as §1
[15] = test system: T47D; assay: Antiproliferative activity against human T47D cells after 48 hrs by SRB assay; procedure, shortened: as §2
[16] = test system: Malme-3M; assay: Antiproliferative activity against human MALME-3M cells after 48 hrs by SRB assay; conditions: for CC50: read-out: LC50 (the source's name); procedure, shortened: as §1
[17] = test system: SK-MEL-2; assay: Antiproliferative activity against human SK-MEL-2 cells after 48 hrs by SRB assay; conditions: SK-MEL-2, 48 h; for CC50: read-out: LC50 (the source's name); procedure, shortened: as §1
[18] = test system: RXF 393; assay: Antiproliferative activity against human RXF393 cells after 48 hrs by SRB assay; conditions: RXF 393, 48 h; procedure, shortened: as §2
[19] = test system: NCI-H322M; assay: Antiproliferative activity against human NCI-H322M cells after 48 hrs by SRB assay; conditions: read-out: LC50 (the source's name); procedure, shortened: as §1
[20] = test system: NCI-H460; assay: Antiproliferative activity against human NCI-H460 cells after 48 hrs by SRB assay; conditions: NCI-H460, 48 h; procedure, shortened: as §1
[21] = test system: HCT-116; assay: Antiproliferative activity against human HCT116 cells after 48 hrs by SRB assay; conditions: HCT-116, 48 h; procedure, shortened: as §2
[22] = test system: MDA-MB-231; assay: Antiproliferative activity against human MDA-MB-231 cells after 48 hrs by SRB assay; conditions: MDA-MB-231, 48 h; procedure, shortened: as §2
[23] = test system: EKVX; assay: Antiproliferative activity against human EKVX cells after 48 hrs by SRB assay; conditions: for CC50: read-out: LC50 (the source's name); procedure, shortened: as §1
[24] = test system: SNB-19; assay: Antiproliferative activity against human SNB19 cells after 48 hrs by SRB assay; conditions: SNB-19, 48 h; for CC50: read-out: LC50 (the source's name); procedure, shortened: as §1
[25] = test system: SK-OV-3; assay: Antiproliferative activity against human SKOV3 cells after 48 hrs by SRB assay; conditions: SK-OV-3, 48 h; for CC50: read-out: LC50 (the source's name); procedure, shortened: as §1
[26] = test system: UACC-257; assay: Antiproliferative activity against human UACC257 cells after 48 hrs by SRB assay; conditions: UACC-257, 48 h; procedure, shortened: as §1
[27] = test system: NCI-H226; assay: Antiproliferative activity against human NCI-H226 cells after 48 hrs by SRB assay; conditions: NCI-H226, 48 h; for CC50: read-out: LC50 (the source's name); procedure, shortened: as §1
[28] = test system: MDA-MB-435; assay: Antiproliferative activity against human MDA-MB-435 cells after 48 hrs by SRB assay; conditions: MDA-MB-435, 48 h, read-out: LC50 (the source's name); procedure, shortened: as §1
[29] = test system: UO-31; assay: Antiproliferative activity against human UO31 cells after 48 hrs by SRB assay; conditions: UO-31, 48 h; for CC50: read-out: LC50 (the source's name); procedure, shortened: as §1
[30] = test system: U-251; assay: Antiproliferative activity against human U251 cells after 48 hrs by SRB assay; conditions: U-251, 48 h; procedure, shortened: as §2
[31] = test system: M14; assay: Antiproliferative activity against human M14 cells after 48 hrs by SRB assay; conditions: M14, 48 h, read-out: LC50 (the source's name); procedure, shortened: as §1
[32] = test system: A498; assay: Antiproliferative activity against human A498 cells after 48 hrs by SRB assay; conditions: A498, 48 h; for CC50: read-out: LC50 (the source's name); procedure, shortened: as §1
[33] = test system: MDA-MB-468; assay: Antiproliferative activity against human MDA-MB-468 cells after 48 hrs by SRB assay; conditions: MDA-MB-468, 48 h; for CC50: read-out: LC50 (the source's name); procedure, shortened: as §1
[34] = test system: SR; assay: Antiproliferative activity against human SR cells after 48 hrs by SRB assay; procedure, shortened: as §1
[35] = test system: TK-10; assay: Antiproliferative activity against human TK10 cells after 48 hrs by SRB assay; conditions: TK-10, 48 h; for CC50: read-out: LC50 (the source's name); procedure, shortened: as §1
[36] = test system: SK-MEL-5; assay: Antiproliferative activity against human SK-MEL-5 cells after 48 hrs by SRB assay; conditions: SK-MEL-5, 48 h; procedure, shortened: as §2
[37] = test system: SK-MEL-28; assay: Antiproliferative activity against human SK-MEL-28 cells after 48 hrs by SRB assay; conditions: SK-MEL-28, 48 h, read-out: LC50 (the source's name); procedure, shortened: as §1
[38] = test system: SNB-75; assay: Antiproliferative activity against human SNB75 cells after 48 hrs by SRB assay; conditions: SNB-75, 48 h; procedure, shortened: as §1
[39] = read-out: LC50 (the source's name)

## COc1ccc(C2=NN(C(C)=O)C(c3cn(-c4ccccc4)nc3-c3ccc(Cl)cc3)C2)cc1 (stereo not drawn)
[1]
  GI50: 2.2 µM
  LC50 (concentration killing 50% of tumour cells): > 100 µM
[2]
  GI50: 1.8 µM
[3]
  CC50: > 100 µM
[4]
  GI50: 1.96 µM
[5]
  GI50: 1810 nM
  CC50: > 100 µM
[6]
  CC50: > 100 µM
[7]
  GI50: 2.4 µM
  CC50: > 100 µM
[8]
  GI50: 40 nM
[9]
  GI50: 2160 nM
[10]
  GI50: 1.77 µM
[11]
  GI50: 1.82 µM
[12]
  CC50: > 100 µM
[13]
  GI50: 4.55 µM
  LC50: > 100 µM
[14]
  GI50: 2210 nM
  CC50: > 100 µM
[15]
  GI50: 1900 nM
[16]
  CC50: > 100 µM
[17]
  CC50: > 100 µM
[18]
  GI50: 1820 nM
[19]
  CC50: > 100 µM
[20]
  GI50: 1980 nM
[21]
  GI50: 1940 nM
[22]
  GI50: 1880 nM
[23]
  CC50: > 100 µM
[24]
  CC50: > 100 µM
[25]
  GI50: 2.14 µM
  CC50: > 100 µM
[26]
  GI50: > 100 µM
  LC50 (concentration killing 50% of cells): > 100 µM
[27]
  CC50: > 100 µM
[28]
  CC50: > 100 µM
[29]
  CC50: > 100 µM
[30]
  GI50: 1710 nM
[31]
  CC50: > 100 µM
[32]
  CC50: > 100 µM
[33]
  CC50: > 100 µM
[34]
  GI50: 1570 nM
[35]
  CC50: > 100 µM
[36]
  GI50: 1790 nM
[37]
  CC50: > 100 µM
[38]
  GI50: 2760 nM
  LC50 (50% lethal concentration): > 100 µM

## O=C(/C=C/c1cn(-c2ccccc2)nc1-c1ccc([N+](=O)[O-])cc1)c1ccc(Cl)cc1
[1]
  GI50: 6.41 µM
  LC50 (concentration killing 50% of tumour cells): > 100 µM
[2]
  GI50: 4.64 µM
[2]; [39]
  CC50: > 100 µM
[3]
  CC50: > 100 µM
[4]
  GI50: 4.56 µM
[4]; [39]
  CC50: > 100 µM
[5]
  GI50: > 100000 nM
  CC50: > 100 µM
[6]
  CC50: > 100 µM
[7]
  GI50: 11.4 µM
  CC50: > 100 µM
[8]; [39]
  CC50: > 100 µM
[9]
  GI50: 2090 nM
[10]
  GI50: 4.99 µM
[10]; [39]
  CC50: > 100 µM
[11]
  GI50: 4.27 µM
[11]; [39]
  CC50: > 100 µM
[12]
  GI50: 2250 nM
  CC50: > 100 µM
[13]
  GI50: 3.12 µM
  LC50: > 100 µM
[14]
  GI50: > 100000 nM
  CC50: > 100 µM
[15]
  GI50: 1120 nM
[15]; [39]
  CC50: > 100 µM
[16]
  GI50: 2440 nM
  CC50: > 100 µM
[17]
  GI50: 6.99 µM
  CC50: 57.9 µM
[18]
  GI50: 2080 nM
[18]; [39]
  CC50: 9.87 µM
[19]
  CC50: > 100 µM
[20]; [39]
  CC50: > 100 µM
[21]
  GI50: 2750 nM
[21]; [39]
  CC50: > 100 µM
[22]
  GI50: 2450 nM
[22]; [39]
  CC50: > 100 µM
[23]
  GI50: 4.97 µM
  CC50: > 100 µM
[24]
  GI50: 4.9 µM
  CC50: > 100 µM
[25]
  GI50: 12.5 µM
  CC50: > 100 µM
[26]
  GI50: > 100 µM
  LC50 (concentration killing 50% of cells): > 100 µM
[27]
  GI50: 3.77 µM
  CC50: > 100 µM
[28]
  CC50: > 100 µM
[29]
  GI50: 100 nM
  CC50: > 100 µM
[30]
  GI50: 2090 nM
[30]; [39]
  CC50: > 100 µM
[31]
  CC50: > 100 µM
[32]
  GI50: 3.14 µM
  CC50: > 100 µM
[33]
  GI50: 2910 nM
  CC50: > 100 µM
[34]
  GI50: 2760 nM
  LC50 (50% net cell kill): > 100 µM
[35]
  GI50: 3.12 µM
  CC50: > 100 µM
[36]
  GI50: > 100000 nM
[36]; [39]
  CC50: > 100 µM
[37]
  CC50: > 100 µM
[38]
  GI50: 1550 nM
  LC50 (50% lethal concentration): 24 µM

Source: ChEMBL document CHEMBL1177688, “Synthesis of novel pyrazolic analogues of chalcones and their 3-aryl-4-(3-aryl-4,5-dihydro-1H-pyrazol-5-yl)-1-phenyl-1H-pyrazole derivatives as potential antitumor agents” (2010)
